ChEMBL document CHEMBL1275468, “Plasmid-mediated qnrB2 and carbapenemase gene bla(KPC-2) carried on the same plasmid in carbapenem-resistant ciprofloxacin-susceptible Enterobacter cloacae isolates” (2008)
In brackets after ≈: the same amount, converted by molar mass.

How the values were obtained:
Type in all cases: functional
Enterobacter cloacae [1] = assay: Antimicrobial activity against Enterobacter cloacae isolate 533 containing PFGE genetic clone A expressing qnrB2 and beta-lactamase KPC-2 and SHV-12 gene by Etest in presence of beta-lactamase inhibitor Tazobactam
Method in brief: (§1)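 Clinical carbapenem-resistant, blaKPC-2-carrying E. cloacae isolates; MIC read by Etest. Clonal relatedness typed by PFGE after SpeI (20 U) digestion of genomic DNA on a CHEF-DR III system. qnr genes, and aac(6′)-Ib-cr by PCR with BtsCI digestion, detected from cell-lysate templates.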

Enterobacter cloacae [2] = assay: Antimicrobial activity against Enterobacter cloacae isolate 533 containing PFGE genetic clone A expressing qnrB2 and beta-lactamase KPC-2 and SHV-12 gene by Etest
Enterobacter cloacae [3] = assay: Antimicrobial activity against Enterobacter cloacae isolate 649 containing PFGE genetic clone B expressing qnrB2 and beta-lactamase KPC-2 and SHV-12 gene by Etest
Enterobacter cloacae [4] = assay: Antimicrobial activity against Enterobacter cloacae isolate 1 containing PFGE genetic clone A expressing qnrB2 and beta-lactamase KPC-2 and SHV-12 gene by Etest in presence of beta-lactamase inhibitor Tazobactam; method in brief: as §1
Enterobacter cloacae [5] = assay: Antimicrobial activity against Enterobacter cloacae isolate 1 containing PFGE genetic clone A expressing qnrB2 and beta-lactamase KPC-2 and SHV-12 gene by Etest
Escherichia coli [6] = assay: Antimicrobial activity against Escherichia coli T-781 harboring expressing qnrB2 and beta-lactamase KPC-2 and SHV-12 gene by Etest
Method in brief: (§2)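 MIC read by Etest. Strains are E. coli GeneHogs (recA1) transformants. Plasmid DNA from clinical E. cloacae isolates was introduced by electroporation. Transformants were selected on LB agar with 100 μg/ml ampicillin, then PCR-screened for blaKPC, blaSHV and qnr genes.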

Enterobacter cloacae [7] = assay: Antimicrobial activity against Enterobacter cloacae isolate 625 containing PFGE genetic clone A expressing qnrB2 and beta-lactamase KPC-2 and SHV-12 gene by Etest
Escherichia coli [8] = assay: Antimicrobial activity against Escherichia coli T-622 harboring expressing qnrB2 and beta-lactamase KPC-2 and SHV-12 gene by Etest in presence of beta-lactamase inhibitor Tazobactam
Enterobacter cloacae [9] = assay: Antimicrobial activity against Enterobacter cloacae isolate 658 containing PFGE genetic clone B expressing qnrB2 and beta-lactamase KPC-2 and SHV-12 gene by Etest in presence of beta-lactamase inhibitor Tazobactam; method in brief: as §1
Enterobacter cloacae [10] = assay: Antimicrobial activity against Enterobacter cloacae isolate 4469 containing PFGE genetic clone C expressing qnrB2 and beta-lactamase KPC-2 and SHV-12 gene by Etest in presence of beta-lactamase inhibitor Tazobactam
Enterobacter cloacae [11] = assay: Antimicrobial activity against Enterobacter cloacae isolate 837 containing PFGE genetic clone B expressing qnrB2 and beta-lactamase KPC-2 and SHV-12 gene by Etest
Enterobacter cloacae [12] = assay: Antimicrobial activity against Enterobacter cloacae isolate 151 containing PFGE genetic clone A expressing qnrB2 and beta-lactamase KPC-2 gene by Etest
Enterobacter cloacae [13] = assay: Antimicrobial activity against Enterobacter cloacae isolate 781 containing PFGE genetic clone B expressing qnrB2 and beta-lactamase KPC-2 and SHV-12 gene by Etest
Enterobacter cloacae [14] = assay: Antimicrobial activity against Enterobacter cloacae isolate 18 containing PFGE genetic clone A expressing qnrB2 and beta-lactamase KPC-2 and SHV-12 gene by Etest in presence of beta-lactamase inhibitor Tazobactam; method in brief: as §1
Enterobacter cloacae [15] = assay: Antimicrobial activity against Enterobacter cloacae isolate 658 containing PFGE genetic clone B expressing qnrB2 and beta-lactamase KPC-2 and SHV-12 gene by Etest
Enterobacter cloacae [16] = assay: Antimicrobial activity against Enterobacter cloacae isolate 649 containing PFGE genetic clone B expressing qnrB2 and beta-lactamase KPC-2 and SHV-12 gene by Etest in presence of beta-lactamase inhibitor Tazobactam; method in brief: as §1
Enterobacter cloacae [17] = assay: Antimicrobial activity against Enterobacter cloacae isolate 622 containing PFGE genetic clone A expressing qnrB2 and beta-lactamase KPC-2 and SHV-12 gene by Etest in presence of beta-lactamase inhibitor Tazobactam; method in brief: as §1
Enterobacter cloacae [18] = assay: Antimicrobial activity against Enterobacter cloacae isolate 140 containing PFGE genetic clone A expressing beta-lactamase KPC-2 and SHV-12 gene by Etest in presence of beta-lactamase inhibitor Tazobactam; method in brief: as §1
Enterobacter cloacae [19] = assay: Antimicrobial activity against Enterobacter cloacae isolate 185 containing PFGE genetic clone A expressing qnrB2 aac(6')-Ib-cr and beta-lactamase KPC-2 and SHV-12 gene by Etest in presence of beta-lactamase inhibitor Tazobactam; method in brief: as §1
Escherichia coli [20] = assay: Antimicrobial activity against Escherichia coli GeneHogs by Etest in presence of beta-lactamase inhibitor Tazobactam
Method in brief: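 Recipient is E. coli GeneHogs (recA1), electroporated with plasmid DNA from clinical isolates. Transformants were selected on LB agar with 100 μg/ml ampicillin and PCR-screened for blaKPC, blaSHV and qnr genes. MIC read by Etest.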

Enterobacter cloacae [21] = assay: Antimicrobial activity against Enterobacter cloacae isolate 151 containing PFGE genetic clone A expressing qnrB2 and beta-lactamase KPC-2 gene by Etest in presence of beta-lactamase inhibitor Tazobactam; method in brief: as §1
Enterobacter cloacae [22] = assay: Antimicrobial activity against Enterobacter cloacae isolate 781 containing PFGE genetic clone B expressing qnrB2 and beta-lactamase KPC-2 and SHV-12 gene by Etest in presence of beta-lactamase inhibitor Tazobactam; method in brief: as §1
Enterobacter cloacae [23] = assay: Antimicrobial activity against Enterobacter cloacae isolate 140 containing PFGE genetic clone A expressing beta-lactamase KPC-2 and SHV-12 gene by Etest
Escherichia coli [24] = assay: Antimicrobial activity against Escherichia coli GeneHogs by Etest
Method in brief: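 MIC read by Etest on the plasmid-free electroporation recipient, E. coli GeneHogs (recA1 mutant).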

Escherichia coli [25] = assay: Antimicrobial activity against Escherichia coli T-625 harboring expressing qnrB2 and beta-lactamase KPC-2 and SHV-12 gene by Etest; method in brief: as §2
Enterobacter cloacae [26] = assay: Antimicrobial activity against Enterobacter cloacae isolate 293 containing PFGE genetic clone A expressing qnrB2 and beta-lactamase KPC-2 and SHV-12 gene by Etest
Enterobacter cloacae [27] = assay: Antimicrobial activity against Enterobacter cloacae isolate 293 containing PFGE genetic clone A expressing qnrB2 and beta-lactamase KPC-2 and SHV-12 gene by Etest in presence of beta-lactamase inhibitor Tazobactam; method in brief: as §1
Enterobacter cloacae [28] = assay: Antimicrobial activity against Enterobacter cloacae isolate 18 containing PFGE genetic clone A expressing qnrB2 and beta-lactamase KPC-2 and SHV-12 gene by Etest
Enterobacter cloacae [29] = assay: Antimicrobial activity against Enterobacter cloacae isolate 625 containing PFGE genetic clone A expressing qnrB2 and beta-lactamase KPC-2 and SHV-12 gene by Etest in presence of beta-lactamase inhibitor Tazobactam; method in brief: as §1
Enterobacter cloacae [30] = assay: Antimicrobial activity against Enterobacter cloacae isolate 185 containing PFGE genetic clone A expressing qnrB2 aac(6')-Ib-cr and beta-lactamase KPC-2 and SHV-12 gene by Etest
Enterobacter cloacae [31] = assay: Antimicrobial activity against Enterobacter cloacae isolate 837 containing PFGE genetic clone B expressing qnrB2 and beta-lactamase KPC-2 and SHV-12 gene by Etest in presence of beta-lactamase inhibitor Tazobactam; method in brief: as §1
Enterobacter cloacae [32] = assay: Antimicrobial activity against Enterobacter cloacae isolate 4469 containing PFGE genetic clone C expressing qnrB2 and beta-lactamase KPC-2 and SHV-12 gene by Etest
Enterobacter cloacae [33] = assay: Antimicrobial activity against Enterobacter cloacae isolate 622 containing PFGE genetic clone A expressing qnrB2 and beta-lactamase KPC-2 and SHV-12 gene by Etest
Enterobacter cloacae [34] = assay: Antimicrobial activity against Enterobacter cloacae isolate 656 containing PFGE genetic clone A expressing beta-lactamase KPC-2 and SHV-12 gene by Etest in presence of beta-lactamase inhibitor Tazobactam; method in brief: as §1
Escherichia coli [35] = assay: Antimicrobial activity against Escherichia coli T-625 harboring expressing qnrB2 and beta-lactamase KPC-2 and SHV-12 gene by Etest in presence of beta-lactamase inhibitor Tazobactam
Enterobacter cloacae [36] = assay: Antimicrobial activity against Enterobacter cloacae isolate 656 containing PFGE genetic clone A expressing beta-lactamase KPC-2 and SHV-12 gene by Etest
Escherichia coli [37] = assay: Antimicrobial activity against Escherichia coli T-622 harboring expressing qnrB2 and beta-lactamase KPC-2 and SHV-12 gene by Etest; method in brief: as §2
Escherichia coli [38] = assay: Antimicrobial activity against Escherichia coli T-781 harboring expressing qnrB2 and beta-lactamase KPC-2 and SHV-12 gene by Etest in presence of beta-lactamase inhibitor Tazobactam

| SMILES | MIC (Enterobacter cloacae [2]) | MIC (Enterobacter cloacae [3]) | MIC (Enterobacter cloacae [5]) | MIC (Escherichia coli [6]) | MIC (Enterobacter cloacae [7]) | MIC (Enterobacter cloacae [11]) | MIC (Enterobacter cloacae [12]) | MIC (Enterobacter cloacae [13]) | MIC (Enterobacter cloacae [15]) | MIC (Enterobacter cloacae [23]) | MIC (Escherichia coli [24]) | MIC (Escherichia coli [25]) | MIC (Enterobacter cloacae [26]) | MIC (Enterobacter cloacae [28]) | MIC (Enterobacter cloacae [30]) | MIC (Enterobacter cloacae [32]) | MIC (Enterobacter cloacae [33]) | MIC (Enterobacter cloacae [36]) | MIC (Escherichia coli [37]) | further results |
| --- | --- | --- | --- | --- | --- | --- | --- | --- | --- | --- | --- | --- | --- | --- | --- | --- | --- | --- | --- | --- |
| CCN1CCN(C(=O)N[C@@H](C(=O)N[C@@H]2C(=O)N3[C@@H]2SC(C)(C)[C@@H]3C(=O)O)c2ccccc2)C(=O)C1=O [PIPERACILLIN] | ≥ 128 µg/mL | ≥ 128 µg/mL | ≥ 128 µg/mL | ≥ 128 µg/mL | ≥ 128 µg/mL | ≥ 128 µg/mL | ≥ 128 µg/mL | ≥ 128 µg/mL | ≥ 128 µg/mL | ≥ 128 µg/mL | ≤ 4 µg/mL | ≥ 128 µg/mL | ≥ 128 µg/mL | ≥ 128 µg/mL | ≥ 128 µg/mL | ≥ 128 µg/mL | ≥ 128 µg/mL | ≥ 128 µg/mL | ≥ 128 µg/mL | MIC (Enterobacter cloacae [1]): ≥ 128 µg/mL; MIC (Enterobacter cloacae [4]): ≥ 128 µg/mL; MIC (Escherichia coli [8]): 64 µg/mL; MIC (Enterobacter cloacae [9]): ≥ 128 µg/mL; MIC (Enterobacter cloacae [10]): 64 µg/mL; MIC (Enterobacter cloacae [14]): ≥ 128 µg/mL; MIC (Enterobacter cloacae [16]): ≥ 128 µg/mL; MIC (Enterobacter cloacae [17]): ≥ 128 µg/mL; MIC (Enterobacter cloacae [18]): ≥ 128 µg/mL; MIC (Enterobacter cloacae [19]): ≥ 128 µg/mL; MIC (Escherichia coli [20]): ≤ 4 µg/mL; MIC (Enterobacter cloacae [21]): ≥ 128 µg/mL; MIC (Enterobacter cloacae [22]): ≥ 128 µg/mL; MIC (Enterobacter cloacae [27]): ≥ 128 µg/mL; MIC (Enterobacter cloacae [29]): ≥ 128 µg/mL; MIC (Enterobacter cloacae [31]): ≥ 128 µg/mL; MIC (Enterobacter cloacae [34]): ≥ 128 µg/mL; MIC (Escherichia coli [35]): ≥ 128 µg/mL; MIC (Escherichia coli [38]): 64 µg/mL |
| C[C@@H](O)[C@H]1C(=O)N2C(C(=O)O)=C(SCCNC=N)C[C@H]12 [IMIPENEM ANHYDROUS] | 4 µg/mL (≈ 13.4 µM) | 32 µg/mL (≈ 107 µM) | 16 µg/mL (≈ 53.4 µM) | 3 µg/mL (≈ 10 µM) | 16 µg/mL (≈ 53.4 µM) | 6 µg/mL (≈ 20 µM) | 12 µg/mL (≈ 40.1 µM) | > 32 µg/mL | > 32 µg/mL | > 32 µg/mL | 0.125 µg/mL (≈ 0.418 µM) | 8 µg/mL (≈ 26.7 µM) | > 32 µg/mL | 8 µg/mL (≈ 26.7 µM) | 8 µg/mL (≈ 26.7 µM) | 24 µg/mL (≈ 80.2 µM) | 24 µg/mL (≈ 80.2 µM) | 32 µg/mL (≈ 107 µM) | 4 µg/mL (≈ 13.4 µM) |  |
| C[C@@H](O)[C@H]1C(=O)N2C(C(=O)O)=C(S[C@@H]3CN[C@H](C(=O)Nc4cccc(C(=O)O)c4)C3)[C@H](C)[C@H]12 | 24 µg/mL (≈ 50.5 µM) | 16 µg/mL (≈ 33.6 µM) | 32 µg/mL (≈ 67.3 µM) | 12 µg/mL (≈ 25.2 µM) | 24 µg/mL (≈ 50.5 µM) | 8 µg/mL (≈ 16.8 µM) | > 32 µg/mL | > 32 µg/mL | 12 µg/mL (≈ 25.2 µM) | > 32 µg/mL | 0.012 µg/mL (≈ 0.0252 µM) | 8 µg/mL (≈ 16.8 µM) | > 32 µg/mL | 4 µg/mL (≈ 8.41 µM) | 4 µg/mL (≈ 8.41 µM) | > 32 µg/mL | 32 µg/mL (≈ 67.3 µM) | 16 µg/mL (≈ 33.6 µM) | 8 µg/mL (≈ 16.8 µM) |  |
